Among the data in ChEMBL document CHEMBL1123939, “Evaluation of isomeric 4-(chlorohydroxyphenyl)-1,2,3,4-tetrahydroisoquinolines as dopamine D-1 antagonists” (J Med Chem, 1987) are inhibition values, retold here.

Usually inhibition stands for the relative decrease from the control value, in per cent.

SMILES strings stand for the structures. Active and inactive are the calls of the source. No cut-off for these calls is given here.

Holding throughout (format): protein assay
The target of assay [1] is T1, Adenylate cyclase (Rattus norvegicus) (UniProt D4A3N4+P26770+Q04400+P26769+Q03343+P40146+Q8CFM9+P21932). Put plainly: Inhibition of dopamine sensitive adenylate cyclase at 1 uM; […].
Assay [2] deals with T1, Adenylate cyclase (Rattus norvegicus). Put plainly: Inhibition of dopamine sensitive adenylate cyclase at 10 uM; No inhibition.
For assay [3] the target is unchanged. Put plainly: Inhibition of dopamine sensitive adenylate cyclase at 100 uM; No inhibition.
The target is the same in assay [4]. Put plainly: Inhibition of dopamine sensitive adenylate cyclase at 30 uM.
Assay [5] has the same target. Put plainly: Inhibition of dopamine sensitive adenylate cyclase at 100 uM.
The target is the same in assay [6]. Put plainly: Inhibition of dopamine sensitive adenylate cyclase at 10 uM.
Assay [7] has the same target. Put plainly: Inhibition of dopamine sensitive adenylate cyclase at 0.01 uM. A digest of the protocol: (§1)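 Rat retinas homogenized in 150 vol/wt 2.0 mM Tris-HCl pH 7.4 with 2 mM EDTA. Incubated 20 min, 30 °C. Stopped with SDS/ATP/cyclic AMP containing [3H]cyclic AMP, then heated 85 °C, 2 min.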
For assay [8] the target is unchanged. Put plainly: Inhibition of dopamine sensitive adenylate cyclase at 0.1 uM. A digest of the protocol: as §1
Assay [9] shares this target. Put plainly: Inhibition of dopamine sensitive adenylate cyclase at 1 uM. A digest of the protocol: as §1

As for `Oc1ccc(C2CNCc3ccccc32)cc1Cl` (stereo unspecified), the inhibition result in assay [1], in assay [2] and in assay [3] was “inactive” throughout.
Take `CN1Cc2ccccc2C(c2ccc(Cl)c(O)c2)C1` (stereo unspecified): the inhibition entry in assay [1] is “inactive”. Besides, the inhibition in assay [4] is 45.1%; in assay [5], 57.9%; in assay [6] it was 21%.
In the case of `CN1CCc2cc(Cl)c(O)cc2[C@@H](c2ccccc2)C1`, the inhibition in [7] came out at 23.2%; in assay [8], 59.9%; in assay [9], 74.3%.
As for `Oc1cc(C2CNCc3ccccc32)ccc1Cl` (stereo unspecified), the inhibition entry in assay [1] is “inactive”. Moreover, the values for the inhibition in assay [5] and in [6] were 26.3% and 8.9%, respectively.
For `Oc1cccc(C2CNCc3ccccc32)c1` (stereo unspecified) the same measures were “inactive”, 22.9% and 8.8%.
